Non-standard residues stand in square brackets, D forms with d. Residues, ends and D or L forms follow the SMILES beside them. *: point of attachment. Hyp = O=C(O)[C@@H]1C[C@@H](O)CN1; Tic = O=C(O)[C@@H]1Cc2ccccc2CN1; Octanoyl = CCCCCCCC(=O)*; Boc = CC(C)(C)OC(=O)*; tBu = CC(C)(C)*
Tests used:
[1] = target: T1, Replicase polyprotein 1ab (Severe acute respiratory syndrome coronavirus 2, UniProt P0DTD1); test: Inhibition of C-terminal His6-tagged recombinant SARS-CoV-2 MPro transfected in Escherichia coli BL21 (DE3) using Dabcyl-KTSAVLQSGFRKM-E(Edans)-NH2 as substrate preincubated for 15 mins followed by substrate addition measured after 30 mins by FRET assay
Method in brief: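 Recombinant Mpro (20 nM final) was preincubated 15 min at room temperature with compound.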

[2] = target: T1, Replicase polyprotein 1ab; test: Binding affinity to C-terminal His6-tagged recombinant SARS-CoV-2 MPro transfected in Escherichia coli BL21 (DE3) assessed as dissociation constant by Cheng-Prusoff equation analysis
[3] = Cytotoxicity against HELF cells assessed as change in cell morphology; type: toxicity, cell-based; details: human
[4] = Cmax in C57BL6 mouse at 1.25 mg/kg, INH; type: ADME, organism-based; parameters: dose 1.25 mg/kg, route inh; details: in vivo, inhaled_or_intranasal
Method in brief: (§1)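 Male C57BL6 mice, 6–8 weeks, 3 per group, single intranasal dose (0.5 mg/kg at 1.0 mg/mL; 1.25 mg/kg at 2.5 mg/mL) or oral dose (10 mg/kg at 1.0 mg/mL; 25 mg/kg at 2.5 mg/mL). Blood collected at 0.25, 1, 2, 4, 8 and 24 h. Cmax, Tmax and AUCt/dose were taken from plasma concentrations, given with SD.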

[5] = AUCt/dose in C57BL6 mouse at 0.5 mg/kg, INH measured for 0.25 to 24 hrs; type: ADME, organism-based; details: in vivo, inhaled_or_intranasal, time 0.25-24 hrs; method in brief: as §1
[6] = Selectivity index, ratio of EC50 for antiviral activity against SARS-CoV-2 RG2674 infected in African green monkey Vero cells to EC50 for antiviral activity against SARS-CoV-2 UC-1074 infected in African green monkey Vero cells; type: toxicity
[7] = system: SARS-CoV-2; test: Antiviral activity against SARS-CoV-2 UC-1074 infected in African green monkey Vero cells assessed as reduction in virus-induced cytopathic effect incubated for 5 days by microscopic analysis; type: functional, organism-based; details: Severe acute respiratory syndrome coronavirus 2, UC-1074, Vero, 120 h
[8] = system: SARS-CoV-2; test: Antiviral activity against SARS-CoV-2 RG2674 infected in African green monkey Vero cells assessed as reduction in virus-induced cytopathic effect incubated for 5 days by microscopic analysis; type: functional, organism-based; details: Severe acute respiratory syndrome coronavirus 2, RG2674, Vero, 120 h
[9] = system: SARS-CoV-2; test: Antiviral activity against SARS-CoV-2 NVDBB-2220 infected in African green monkey Vero cells assessed as reduction in virus-induced cytopathic effect incubated for 5 days by microscopic analysis; type: functional, organism-based; details: Severe acute respiratory syndrome coronavirus 2, NVDBB-2220, Vero, 120 h
[10] = Cytotoxicity against African green monkey Vero cells assessed as change in cell morphology by microscopic analysis; type: toxicity, cell-based; details: chlorocebus sabaeus
Method in brief: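 Vero CCL81 cells were run in parallel with the antiviral assay in DMEM 2% FCS for 5 days at 37 °C. The value is the minimum concentration causing a microscopically detectable change in cell morphology.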

[11] = system: Vero; test: Cytotoxicity against African green monkey Vero cells assessed as reduction in cell growth by Coulter counter analysis; type: toxicity, cell-based; details: chlorocebus sabaeus
Method in brief: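 Mock-infected Vero CCL81 cultures were treated with the compound dilution series in DMEM 2% FCS for 5 days at 37 °C.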

[12] = target: T1, Replicase polyprotein 1ab; test: Binding affinity to C-terminal His6-tagged recombinant SARS-CoV-2 MPro expressed in Escherichia coli BL21 (DE3) assessed as dissociation constant by ITC assay
Method in brief: (§2)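 E. coli BL21(DE3) Mpro, made untagged by 3C cleavage and SEC, was dialysed into 25 mM Tris-HCl pH 7.6, 20 mM NaCl, 1 mM TCEP. 20–25 µM protein in the cell was titrated with 160–250 µM compound at 28 °C, 0.5% DMSO on both sides, 2.5 µL injections every 180 s. One-site fit with stoichiometry fixed at 1 gave ΔH, ΔS and KD.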

[13] = target: Replicase polyprotein 1ab (Severe acute respiratory syndrome coronavirus 2) (UniProt P0DTD1); test: Binding affinity to C-terminal His6-tagged recombinant SARS-CoV-2 MPro expressed in Escherichia coli BL21 (DE3) assessed as change in gibbs free energy by ITC assay
[14] = target: Replicase polyprotein 1ab (Severe acute respiratory syndrome coronavirus 2) (UniProt P0DTD1); test: Binding affinity to C-terminal His6-tagged recombinant SARS-CoV-2 MPro expressed in Escherichia coli BL21 (DE3) assessed as change in enthalpy by ITC assay; method in brief: as §2
[15] = target: Replicase polyprotein 1ab (Severe acute respiratory syndrome coronavirus 2) (UniProt P0DTD1); test: Binding affinity to C-terminal His6-tagged recombinant SARS-CoV-2 MPro expressed in Escherichia coli BL21 (DE3) assessed as change in entropy by ITC assay; method in brief: as §2
[16] = system: Human betaherpesvirus 5; test: Antiviral activity against HCMV AD-169 infected in HELF cells assessed as reduction in viral replication; type: functional, organism-based; details: Human betaherpesvirus 5, AD-169, HELF
[17] = system: Human betaherpesvirus 5; test: Antiviral activity against HCMV Davis infected in HELF cells assessed as reduction in viral replication; type: functional, organism-based; details: Human betaherpesvirus 5, Davis
[18] = system: Human alphaherpesvirus 3; test: Antiviral activity against thymidine kinase positive VZV OKA infected in HELF cells assessed as reduction in viral replication; type: functional, organism-based; details: Human alphaherpesvirus 3, OKA
[19] = system: Human alphaherpesvirus 3; test: Antiviral activity against thymidine kinase deficient VZV 07-1 infected in HELF cells assessed as reduction in viral replication; type: functional, organism-based; details: Human alphaherpesvirus 3, 07-1, HELF
[20] = Cmax in C57BL6 mouse at 0.5 mg/kg, INH measured for 0.25 to 24 hrs; type: ADME, organism-based; parameters: time lower 0.25 hrs, dose 0.5 mg/kg, time upper 24 hrs, route inh; details: in vivo, inhaled_or_intranasal; method in brief: as §1
[21] = Tmax in C57BL6 mouse at 0.5 mg/kg, INH; type: ADME, organism-based; details: in vivo, inhaled_or_intranasal; method in brief: as §1
[22] = Tmax in C57BL6 mouse at 1.25 mg/kg, INH; type: ADME, organism-based; details: in vivo, inhaled_or_intranasal; method in brief: as §1
[23] = AUCt/dose in C57BL6 mouse at 1.25 mg/kg, INH; type: ADME, organism-based; details: in vivo, inhaled_or_intranasal; method in brief: as §1
[24] = Cmax in C57BL6 mouse at 10 mg/kg, po; type: ADME, organism-based; parameters: dose 10 mg/kg, route po; details: in vivo; method in brief: as §1
[25] = Tmax in C57BL6 mouse at 10 mg/kg, po; type: ADME, organism-based; details: in vivo; method in brief: as §1
[26] = AUCt/dose in C57BL6 mouse at 10 mg/kg, po; type: ADME, organism-based; details: in vivo; method in brief: as §1
[27] = Cmax in C57BL6 mouse at 25 mg/kg, po; type: ADME, organism-based; parameters: dose 25 mg/kg, route po; details: in vivo; method in brief: as §1
[28] = Tmax in C57BL6 mouse at 25 mg/kg, po; type: ADME, organism-based; details: in vivo; method in brief: as §1
[29] = AUCt/dose in C57BL6 mouse at 25 mg/kg, po; type: ADME, organism-based; details: in vivo; method in brief: as §1
[30] = Selectivity index, ratio of EC50 for antiviral activity against SARS-CoV-2 RG2674 infected in African green monkey Vero cells to EC50 for antiviral activity against SARS-CoV-2 NVDBB-2220 infected in African green monkey Vero cells; type: toxicity
[31] = Stability of compound in PBS buffer at pH 7 at 25 to […] degreeC measured for 3 to 24 hrs by HPLC analysis; type: physicochemical; details: time 3-24 hrs
Method in brief: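 Peptide at 0.3 mg/mL was held in PBS pH 7.0 at 25 °C and 37 °C for 24 h. The peptide peak area was followed by RP-HPLC on C18 with detection at 220 nm, sampled at 3, 6, 8 and 24 h.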

Compound: CC(=O)NCC(=O)N[C@@H](Cc1ccc(O)cc1)C(=O)N[C@H](C=O)Cc1c[nH]cn1 (Ac-Gly-Tyr-His-aldehyde)
- IC50 [1]: 198 µM
- Kd [2]: 98.9 µM

Compound: Nc1nc2c(ncn2COCCO)c(=O)[nH]1 [ACYCLOVIR]
- MCC [3]: > 444 µM

Compound: CCCCCCCC(=O)NCC(=O)N[C@@H](Cc1ccccc1)C(=O)N[C@H](C=O)Cc1c[nH]cn1 (Octanoyl-Gly-Phe-His-aldehyde)
- IC50 [1]: 2.37 µM
- Cmax [4]: 325.95 ng/mL
- AUCt/dose [5]: 188.05 kg·ng·h/mL/mg
- Ratio EC50 [6]: 8
- Kd [2]: 1.19 µM
- EC50 [7]: 5 µM
- EC50 [8]: 39.9 µM
- EC50 [9]: 5.2 µM
- MCC [10]: ≥ 100 µM
- CC50 [11]: > 100 µM
- Kd [12]: 0.425 µM
- deltaG [13]: -8.8 kcal/mol
- deltaH [14]: -16.4 kcal/mol
- -TdeltaS [15]: 7.6 kcal/mol
- EC50 [16]: > 20 µM
- EC50 [17]: > 100 µM
- EC50 [18]: > 100 µM
- EC50 [19]: > 100 µM
- MCC [3]: > 100 µM
- Cmax [20]: 177.97 ng/mL
- Tmax [21]: 15 min
- Tmax [22]: 15 min
- AUCt/dose [23]: 150.62 kg·ng·h/mL/mg
- Cmax [24]: 22.72 ng/mg
- Tmax [25]: 45 min
- AUCt/dose [26]: 3.07 kg·ng·h/mL/mg
- Cmax [27]: 33.7 ng/mL
- Tmax [28]: 30 min
- AUCt/dose [29]: 2 kg·ng·h/mL/mg
- Ratio EC50 [30]: 8

Compound: CCC(CC)COC(=O)[C@H](C)N[P@](=O)(OC[C@H]1O[C@@](C#N)(c2ccc3c(N)ncnn23)[C@H](O)[C@@H]1O)Oc1ccccc1
- EC50 [7]: 0.89 µM
- EC50 [8]: 1.3 µM
- EC50 [9]: 0.2 µM
- MCC [10]: 80 µM
- CC50 [11]: 70.6 µM

Compound: CC(=O)NCC(=O)N[C@@H](Cc1ccccc1)C(=O)N[C@H](C=O)Cc1c[nH]cn1 (Ac-Gly-Phe-His-aldehyde)
- IC50 [1]: 2.51 µM
- Kd [2]: 1.26 µM
- Stability [31]: Stable
- EC50 [7]: 66.1 µM
- EC50 [8]: > 100 µM
- EC50 [9]: 40.3 µM
- MCC [10]: ≥ 100 µM
- CC50 [11]: > 100 µM
- Kd [12]: 0.64 µM
- deltaG [13]: -8.53 kcal/mol
- deltaH [14]: -12.7 kcal/mol
- -TdeltaS [15]: 4.16 kcal/mol
- EC50 [16]: > 20 µM
- EC50 [17]: > 100 µM
- EC50 [18]: > 100 µM
- EC50 [19]: > 100 µM
- MCC [3]: > 100 µM

Compound: CC(=O)NCC(=O)N[C@@H](Cc1c[nH]cn1)C(=O)N[C@H](C=O)Cc1ccc(O)cc1 (Ac-Gly-His-Tyr-aldehyde)
- IC50 [1]: > 425 µM
- Kd [2]: > 213 µM

Compound: CC(=O)NCC(=O)N[C@@H](Cc1c[nH]cn1)C(=O)N[C@H](C=O)Cc1c[nH]cn1 (Ac-Gly-His-His-aldehyde)
- IC50 [1]: > 213 µM
- Kd [2]: > 107 µM

Compound: CC(C)C[C@@H](C=O)NC(=O)[C@H](Cc1ccccc1)NC(=O)[C@@H]1Cc2ccccc2CN1 (H-[Tic]-Phe-Leu-aldehyde)
- IC50 [1]: > 425 µM
- Kd [2]: > 213 µM

Compound: CC(C)(C)OC(=O)NCC(=O)N[C@@H](Cc1ccccc1)C(=O)N[C@H](C=O)Cc1c[nH]cn1 (Boc-Gly-Phe-His-aldehyde)
- IC50 [1]: 6.49 µM
- Kd [2]: 3.26 µM
- EC50 [7]: 50.2 µM
- EC50 [8]: 84.9 µM
- EC50 [9]: 43.3 µM
- MCC [10]: ≥ 100 µM
- CC50 [11]: > 100 µM
- Kd [12]: 0.442 µM
- deltaG [13]: -8.77 kcal/mol
- deltaH [14]: -14.5 kcal/mol
- -TdeltaS [15]: 5.78 kcal/mol
- EC50 [16]: > 20 µM
- EC50 [17]: > 100 µM
- EC50 [18]: > 100 µM
- EC50 [19]: > 100 µM
- MCC [3]: > 100 µM

Compound: CC(C)(C)O[C@H]1CN[C@H](C(=O)N[C@@H](Cc2c[nH]cn2)C(=O)N[C@H](C=O)Cc2c[nH]cn2)C1 (H-[Hyp](tBu)-His-His-aldehyde)
- IC50 [1]: > 170 µM
- Kd [2]: > 85 µM

Compound: O=C[C@H](Cc1c[nH]cn1)NC(=O)[C@H](Cc1c[nH]cn1)NC(=O)[C@@H]1Cc2ccccc2CN1 (H-[Tic]-His-His-aldehyde)
- IC50 [1]: 37.8 µM
- Kd [2]: 18.9 µM

Compound: Nc1ccn(C[C@@H](CO)OCP(=O)(O)O)c(=O)n1 [CIDOFOVIR]
- EC50 [16]: 1.08 µM
- EC50 [17]: 0.25 µM

Compound: Ac-GGVLVQPG-NH2
- EC50 [7]: 17.6 µM

Compound: O=c1[nH]c(=O)n([C@H]2C[C@H](O)[C@@H](CO)O2)cc1/C=C/Br [BRIVUDINE]
- EC50 [18]: 0.17 µM
- EC50 [19]: 4.53 µM
- MCC [3]: > 300 µM
